A selection: hits, their analogues and other compounds. The true share with any hit is near 3.2%.
S100A4 MyoIIA: blocks human S100A4 binding to myosin IIA peptide; P26447; S100A4/TAMRA-MyoIIA peptide fluorescence polarization; inhibition, % at 10.7 µM; 0.14% of 360,000 active; AID 652163;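 active = mean inhibition of at least 70% across replicates, with every replicate also reaching that level; inconclusive = mean inhibition reaches 70% but some replicates fall short; inactive = mean inhibition below 70%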
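Material: human S100A4 monomer with TAMRA-labelled myosin IIA peptide; buffer or medium: HEPES pH 7.2 with CaCl2, KCl, NaCl, DTT, Triton; compound dosing: one concentration per compound; schedule: 5 min incubation before reading; benchmarks: neutral control DMSO, positive control TFP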
AF4-AF9 inh: inhibitors of human MLL-AF4/AF9 interaction. AlphaScreen, biotin-AF4 peptide binding to FLAG-AF9. inhibition, % at 10 µM. P42568. 0.47% of 350,000 active. AID 651704;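 active = every replicate reaching a set inhibition limit, whatever the replicate mean, cut at about 25% in these data; inconclusive = mean inhibition reaches that limit but some replicates miss it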;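 also: 0% = plate neutral control median and 100% = total signal loss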
Target sequence (P42568 whole entry, looked up): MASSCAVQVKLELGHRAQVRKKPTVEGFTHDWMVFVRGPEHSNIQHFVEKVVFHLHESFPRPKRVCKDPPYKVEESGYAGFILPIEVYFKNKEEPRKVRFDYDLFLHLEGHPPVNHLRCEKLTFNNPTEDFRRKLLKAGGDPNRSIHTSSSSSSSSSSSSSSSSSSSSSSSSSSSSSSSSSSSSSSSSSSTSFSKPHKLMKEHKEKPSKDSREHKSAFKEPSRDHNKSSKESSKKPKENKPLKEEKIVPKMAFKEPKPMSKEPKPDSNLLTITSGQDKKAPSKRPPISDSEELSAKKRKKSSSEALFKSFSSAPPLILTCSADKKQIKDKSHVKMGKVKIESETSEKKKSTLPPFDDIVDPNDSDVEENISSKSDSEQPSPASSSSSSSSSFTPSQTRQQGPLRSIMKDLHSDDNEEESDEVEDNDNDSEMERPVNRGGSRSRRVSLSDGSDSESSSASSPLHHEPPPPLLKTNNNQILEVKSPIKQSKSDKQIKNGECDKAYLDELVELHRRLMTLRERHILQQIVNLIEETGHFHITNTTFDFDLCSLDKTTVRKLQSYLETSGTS
Cneo AK release: Cryptococcus neoformans lysis via adenylate kinase release; C. neoformans lysis, adenylate kinase release luminescence, 4 h; normalised: neutral wells 0, clomiphene wells 100; lysis activity, % at 15 µM; 0.2% of 360,000 active; AID 651654;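 active = mean lysis activity across replicates of at least 80%, whatever share of replicates individually reach that level; inactive = mean lysis activity below 80%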
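Assay system: log-phase C. neoformans yeast / Quantity: yeast cell density of 5 × 10^6 cells/mL / Medium: fresh YPD growth medium / Compound: single dose / Timing: static 4 h at 37 °C with compound, 1 h detection / Measured by: adenylate kinase release luminescence / Read-out: lysis from increased AK signal / Benchmarks: Clomiphene as positive lysis control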
PfHsp90 set2: reduces growth (ATP signal) of yeast expressing P. falciparum Hsp90. inhibition, % at 9.4 µM. AID 504621. 0.32% of 310,000 active. S. cerevisiae expressing PfHsp90, BacTiter-Glo ATP, 48 h; yeast lacking PDR1 and PDR3 efflux regulators;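 active = every replicate shows inhibition above about 80%, whatever the replicate mean, limit read from the data; inconclusive = mean inhibition reaches the set limit but some replicate falls short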;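 also: 0% = DMSO neutral controls and 100% = 20 µM radicicol positive controls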
rRNA inh HTS: selective bacterial rRNA inhibition in E. coli. E. coli WT GFP vs humanized-ribosome RFP mutants, fluorescence, 24 h; hits give low values; DMSO median 0, no signal -100. GFP signal change (wild-type ribosome), % (concentration not given with the values). 1.6% of 350,000 active;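 active = significant combined selectivity score with lowered wild-type GFP, culture density cut under 30%, mutant RFP and density less affected; inactive = any of these conditions unmet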
DENV2 CPE: DENV2-induced cell death inhibition; DENV2-infected cells, cytopathic effect rescue, plate reader; CPE inhibition, % at 9.99 µM; AID 651640; 1.7% of 350,000 active; in the data active = CPE inhibition above about 20%, passing the limit was not always enough; inconclusive = no clear call, values can overlap the other calls; tested in BHK-21 cells;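 also: 0% = median of neutral control wells and 100% = median of positive control wells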
An asterisk follows results filed as active; ? = inconclusive; . = no result given; ! = a repeat was not active.

SMILES	S100A4 MyoIIA	AF4-AF9 inh	Cneo AK release	PfHsp90 set2	rRNA inh HTS	DENV2 CPE
COc1ccc(CN(C)C[C@@H]2OCCCC[C@H](C)Oc3ccc(NS(=O)(=O)c4ccc(Cl)cc4)cc3C(=O)N([C@@H](C)CO)C[C@H]2C)cc1	-3	-1	53	.	-9	31*
Cc1ccccc1-n1ncc2c1CC(C)(C)CC2NC(=O)CSc1ccncc1 (configuration not stated)	5	-2	0	-7	-4	108*
Cc1noc(C)c1NC(=O)Nc1ccc2c(c1)C(=O)N([C@@H](C)CO)C[C@@H](C)[C@@H](CN(C)S(=O)(=O)c1cn(C)cn1)OCCCC[C@@H](C)O2	-5	-1	-1	.	0	.
Cc1ccc(S(=O)(=O)N(C)C[C@@H]2Oc3ncc(/C=C/c4ccccc4)cc3C(=O)N([C@H](C)CO)C[C@@H]2C)cc1	18	0	0	.	0	23*
CCC1=C(OC(=O)N(CC)CC)N2C(=O)OC(=NCC3CC3)[C@]2(C)[C@H]2C1=CC[C@H]1C(=O)NC(=O)[C@H]12	4	1	33	-5	2	46*
C[C@@H]1CN([C@H](C)CO)C(=O)c2cccc(NC(=O)C3CCOCC3)c2O[C@H]1CN(C)Cc1ccc(C(F)(F)F)cc1	2	-3	1	.	-2	?
CCOC(=O)c1c(C)nc(C(Cl)(Cl)Cl)nc1N	13	-2	-3	-15	-37*	.
CCOc1cc(/C=N/NC(=O)c2ccccc2-n2cccc2)ccc1O	4	4	-1	1	-2	3
C[C@@H]1CN([C@H](C)CO)C(=O)c2cc(C#Cc3cccnc3)cnc2O[C@@H]1CN(C)C(=O)CN(C)C	2	-12	1	.	1	35*
C[C@H](CO)N1C[C@H](C)[C@@H](CN(C)Cc2ccncc2)OCCCC[C@H](C)Oc2ccc(NC(=O)NC3CCCCC3)cc2C1=O	9	-2	111*	.	-4	-12
NC(=O)CSc1nnc(-c2cnccn2)n1-c1ccccc1	.	.	0	-5	.	.
COc1ccc(S(=O)(=O)N(C)C[C@@H]2Oc3ccc(NC(=O)CCC(F)(F)F)cc3C(=O)N([C@H](C)CO)C[C@H]2C)cc1	-1	2	1	.	0	-2
C[C@H](CO)N1C[C@H](C)[C@H](CN(C)C(=O)NC2CCCCC2)OCCCC[C@H](C)Oc2ccc(NC(=O)C3CCCCC3)cc2C1=O	4	1	104*	.	-2	0
O=C(CCc1ccccc1)NC(c1cccs1)c1cc(Cl)c2cccnc2c1O (configuration not stated)	0	-4	.	101*	12	9
C[C@@H]1CN([C@H](C)CO)C(=O)c2cc(NC(=O)c3ccccc3)ccc2O[C@@H](C)CCCCO[C@@H]1CN(C)Cc1ccc(C(=O)O)cc1	2	-4	51	.	-2	115*
Cc1ccc(C(=O)Nc2ccccc2C(=O)O)cc1S(=O)(=O)NCc1ccccc1	-2	1	.	17	-8	8
Cc1ccccc1CC1(CO)CCCN(Cc2nc(-c3cccs3)oc2C)C1 (configuration not stated)	18	9	.	9	-25*	5
CC(C)N1C(=O)CCC1C(=O)O (configuration not stated)	-3	2	11	-11	6	33*
CN1CCN(C(=O)C[C@@H]2CC[C@H]3[C@H](COc4ccc(NC(=O)C5CCCC5)cc4C(=O)N3C)O2)CC1	14	-3	.	.	1	25*
COCC(=O)Nc1ccc2c(c1)[C@@H]1C[C@@H](CC(=O)NC3CCCCC3)O[C@@H](CO)[C@@H]1O2	9	1	-1	.	0	-5
Cc1[nH]c2ccc(-c3n[nH]c(=S)n3C)cc2c1C	2	-3	1	-11	-16*	10
O=C(C[C@H]1CC[C@H]2[C@@H](COC[C@@H](O)CN2Cc2ccc(Oc3ccccc3)cc2)O1)N1CCCCC1	9	2	-4	.	-52	24*
CN(C)CCCNC(CC(=O)Nc1cccc([N+](=O)[O-])c1)C(=O)O (configuration not stated)	1	-2	2	3	13	48*
Cc1ccc(CNS(=O)(=O)c2ccc3c(c2)C(C)(C)C(=O)N3C)cc1	1	1	-3	2	-5	?
C[C@H]1CN([C@@H](C)CO)C(=O)CCCn2nncc2CO[C@H]1CN(C)S(=O)(=O)c1ccc(Oc2ccccc2)cc1	5	2	1	.	-26	30*!
SMILES	S100A4 MyoIIA	AF4-AF9 inh	Cneo AK release	PfHsp90 set2	rRNA inh HTS	DENV2 CPE
C[C@H]1CCCCO[C@H](CN(C)C(=O)CCC(F)(F)F)[C@@H](C)CN([C@@H](C)CO)C(=O)c2cc(NC(=O)c3ccccc3)ccc2O1	0	0	56	.	-3	1
C[C@@H]1CN([C@@H](C)CO)C(=O)c2cc(NC(=O)C3CCCCC3)ccc2O[C@@H]1CN(C)S(=O)(=O)c1cn(C)cn1	-1	-1	-4	.	0	-2
CCOc1ccc2c(c1)C(NC(C)=O)C(=O)N2CCN1CCOCC1 (configuration not stated)	-6	25*	-3	-6	11	-6
COc1ccc2c3c([nH]c2c1)[C@H](CO)N(C(=O)Nc1c(C)noc1C)CC31CCN(CC2CC2)CC1	?	5	.	.	6	42*
C[C@@H]1CN([C@H](C)CO)C(=O)c2cc(C#Cc3ccccc3)cnc2O[C@H]1CN(C)C(=O)CCN1CCCCC1	-18	13	5	.	5	26*
COc1ccc(CN(C)C[C@@H]2OCCCC[C@H](C)Oc3ccc(NC(=O)CCC(F)(F)F)cc3C(=O)N([C@H](C)CO)C[C@H]2C)cc1	0	-1	0	.	1	62*
O=C1NC(=S)SC1=Cc1ccc(F)cc1	2	-3	.	.	-31	1
Cc1ccc2[nH]c(C)c(CCNC(=O)c3c(N)no[n+]3[O-])c2c1	2	2	.	.	-35*	-4
C[C@H]1CN([C@@H](C)CO)C(=O)Cc2cc(NC(=O)Cc3ccccc3)ccc2O[C@@H]1CN(C)Cc1ccncc1	1	-2	4	.	4	23*
Cc1ccc(S(=O)(=O)N2CCN(CC(=O)Nc3ccc4c(c3)CCC4)CC2)cc1C	.	.	1	-53	.	.
C[C@@H]1CN([C@H](C)CO)C(=O)Cc2cc(NS(C)(=O)=O)ccc2O[C@H]1CN(C)S(=O)(=O)c1ccc(F)cc1	2	-2	-3	.	3	6
C[C@@H]1CN([C@H](C)CO)C(=O)c2cc(N(C)C)ccc2O[C@H]1CN(C)C(=O)Nc1ccc(F)cc1	-31	-4	-4	.	2	12
